According to ChEMBL document CHEMBL4732181, “Pyrazolo[3,4-d]pyrimidine-based dual EGFR T790M/HER2 inhibitors: Design, synthesis, structure-activity relationship and biological activity as potential antitumor and anticonvulsant agents” (Eur J Med Chem, 2021):
Activity calls are given as the source filed them. No cut-off for these calls is given here.

Legend:
[1] = test system: MCF7; test: Cytotoxicity against human MCF7 cells assessed as reduction in cell viability after 48 hrs by MTT assay; type: functional, cell-based; settings: MCF7, 48 h
In short: (§1)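 Cells from ATCC grown in DMEM with 10% FBS, insulin and 1% penicillin-streptomycin. Plated at 1.2-1.8 × 10,000 cells/well for 24 h, then exposed to compounds in DMSO vehicle for 48 h. MTT 0.5 mg/ml added for 2 h; absorbance read at 570 nm. Experiments run in triplicate.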

[2] = test system: WI-38; test: Cytotoxicity against human WI-38 cells assessed as reduction in cell viability after 48 hrs by MTT assay; type: cell-based; settings: WI-38, 48 h; in short: as §1
[3] = test system: Mus musculus; test: Anticonvulsant activity against mouse model of LiCa/pilocarpine-induced status epilepticus assessed as mean power frequency at 20 mg/kg, po for 10 days by EEG method relative to control; type: functional; settings: time 10 day
In short: (§2)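 Male mice (20-30 g), five per group, dosed orally once daily for 10 days. Status epilepticus was then induced with LiCa (3 mEq/kg i.p.), atropine sulfate (1 mg/kg i.p.) 30 min before pilocarpine, and pilocarpine HCl (300 mg/kg i.p.) 2 h after LiCa. Normal controls received oral distilled water. Comparators were untreated SE, phenytoin and lamotrigine. One-way ANOVA with Tukey post-hoc; mean ± SD.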

[4] = test system: Mus musculus; test: Anticonvulsant activity against mouse model of LiCa/pilocarpine-induced status epilepticus assessed as spectral edge frequency at 20 mg/kg, po for 10 days by EEG method relative to control; type: functional; settings: time 10 day; in short: as §2
[5] = test system: Mus musculus; test: Anticonvulsant activity against mouse model of LiCa/pilocarpine-induced status epilepticus assessed as total power at 20 mg/kg, po for 10 days by EEG method relative to control; type: functional; settings: time 10 day; in short: as §2
[6] = test system: Mus musculus; test: Anticonvulsant activity against mouse model of LiCa/pilocarpine-induced status epilepticus assessed as amplitude at 20 mg/kg, po for 10 days by EEG method relative to control; type: functional; settings: time 10 day; in short: as §2
[7] = test system: Mus musculus; test: Anticonvulsant activity against mouse model of LiCa/pilocarpine-induced status epilepticus assessed as amplitude density at 20 mg/kg, po for 10 days by EEG method relative to control; type: functional; settings: time 10 day; in short: as §2
[8] = test system: Mus musculus; test: Anticonvulsant activity against mouse model of LiCa/pilocarpine-induced status epilepticus assessed as power pV2 at 20 mg/kg, po for 10 days by EEG method relative to control; type: functional; settings: time 10 day; in short: as §2
[9] = test system: Mus musculus; test: Anticonvulsant activity against mouse model of LiCa/pilocarpine-induced status epilepticus assessed as total power density at 20 mg/kg, po for 10 days by EEG method relative to control; type: functional; settings: time 10 day; in short: as §2
[10] = test system: Mus musculus; test: Anticonvulsant activity against mouse model of LiCa/pilocarpine-induced status epilepticus assessed as delta at 20 mg/kg, po for 10 days by EEG method relative to control; type: functional; settings: time 10 day; in short: as §2
[11] = test system: Mus musculus; test: Anticonvulsant activity against mouse model of LiCa/pilocarpine-induced status epilepticus assessed as theta at 20 mg/kg, po for 10 days by EEG method relative to control; type: functional; settings: time 10 day; in short: as §2
[12] = test system: Mus musculus; test: Anticonvulsant activity against mouse model of LiCa/pilocarpine-induced status epilepticus assessed as alpha at 20 mg/kg, po for 10 days by EEG method relative to control; type: functional; settings: time 10 day; in short: as §2
[13] = test system: Mus musculus; test: Anticonvulsant activity against mouse model of LiCa/pilocarpine-induced status epilepticus assessed as MDA level in brain at 20 mg/kg, po for 10 days by calorimetric method relative to control; type: functional; settings: time 10 day; in short: as §2
[14] = test system: Mus musculus; test: Anticonvulsant activity against mouse model of LiCa/pilocarpine-induced status epilepticus assessed as GSH level in brain at 20 mg/kg, po for 10 days by calorimetric method relative to control; type: functional; settings: time 10 day; in short: as §2
[15] = test system: Mus musculus; test: Anticonvulsant activity against mouse model of LiCa/pilocarpine-induced status epilepticus assessed as GABA level in brain at 20 mg/kg, po for 10 days by ELISA relative to control; type: functional; settings: time 10 day; in short: as §2
[16] = test system: Mus musculus; test: Anticonvulsant activity against mouse model of LiCa/pilocarpine-induced status epilepticus assessed as Glutamate level in brain at 20 mg/kg, po for 10 days by ELISA relative to control; type: functional; settings: time 10 day; in short: as §2
[17] = test system: HCT-116; test: Induction of cell cycle arrest in human HCT-116 cells assessed as cell accumulation at pre-G1 phase at IC50 concentration after 24 hrs by propidium iodide staining based flow cytometric analysis (reference value: 2.02%); type: functional
[18] = test system: HCT-116; test: Induction of cell cycle arrest in human HCT-116 cells assessed as cell accumulation at G1 phase at IC50 concentration after 24 hrs by propidium iodide staining based flow cytometric analysis (reference value: 46.95%); type: functional
[19] = test system: HCT-116; test: Induction of cell cycle arrest in human HCT-116 cells assessed as cell accumulation at S phase at IC50 concentration after 24 hrs by propidium iodide staining based flow cytometric analysis (reference value: 37.66%); type: functional
[20] = test system: HCT-116; test: Induction of cell cycle arrest in human HCT-116 cells assessed as cell accumulation at G2/M phase at IC50 concentration after 24 hrs by propidium iodide staining based flow cytometric analysis (reference value: 15.39%); type: functional
[21] = test system: HCT-116; test: Induction of cell cycle arrest in human HCT-116 cells assessed as cell increase in accumulation at G2/M phase at IC50 concentration after 24 hrs by propidium iodide staining based flow cytometric analysis; type: functional
[22] = test system: HCT-116; test: Induction of apoptosis in human HCT-116 cells assessed as early apoptotic cells at IC50 concentration after 24 hrs by annexin-V-FITC/PI staining based flow cytometric analysis (reference value: 0.34%); type: functional
[23] = test system: HCT-116; test: Induction of apoptosis in human HCT-116 cells assessed as late apoptotic cells at IC50 concentration after 24 hrs by annexin-V-FITC/PI staining based flow cytometric analysis (reference value: 1.31%); type: functional
[24] = test system: HCT-116; test: Induction of apoptosis in human HCT-116 cells assessed as increase in early apoptotic cells at IC50 concentration after 24 hrs by annexin-V-FITC/PI staining based flow cytometric analysis; type: functional
[25] = test system: HCT-116; test: Induction of apoptosis in human HCT-116 cells assessed as increase in late apoptotic cells at IC50 concentration after 24 hrs by annexin-V-FITC/PI staining based flow cytometric analysis; type: functional
[26] = test system: HCT-116; test: Induction of apoptosis in human HCT-116 cells assessed as increase in caspace-3 protein expression at IC50 concentration after 24 hrs by ELISA; type: functional
In short: (§3)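 Cells treated at IC50 for 24 h and lysed in cell extraction buffer. Lysate diluted in standard diluent buffer and human caspase-3, -7, -9, Bax and Bcl-2 quantified by immunoassay kit (pg/mL). Fold change calculated against untreated control cells.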

[27] = test system: HCT-116; test: Induction of apoptosis in human HCT-116 cells assessed as increase in caspace-7 protein expression at IC50 concentration after 24 hrs by ELISA; type: functional; in short: as §3
[28] = test system: HCT-116; test: Induction of apoptosis in human HCT-116 cells assessed as increase in caspace-9 protein expression at IC50 concentration after 24 hrs by ELISA; type: functional; in short: as §3
[29] = test system: HCT-116; test: Induction of apoptosis in human HCT-116 cells assessed as increase in Bax protein expression at IC50 concentration after 24 hrs by ELISA; type: functional; in short: as §3
[30] = test system: HCT-116; test: Induction of apoptosis in human HCT-116 cells assessed as decrease in Bcl-2 protein expression at IC50 concentration after 24 hrs by ELISA; type: functional; in short: as §3
[31] = test system: HCT-116; test: Induction of apoptosis in human HCT-116 cells assessed as increase in Bax/Bcl-2 ratio at IC50 concentration after 24 hrs by ELISA; type: functional, cell-based; in short: as §3
[32] = target: T1, Receptor tyrosine-protein kinase erbB-2 (Homo sapiens, UniProt P04626); test: Inhibition of HER2 (unknown origin) at 10 uM relative to control
T1 sequence (P04626 whole entry): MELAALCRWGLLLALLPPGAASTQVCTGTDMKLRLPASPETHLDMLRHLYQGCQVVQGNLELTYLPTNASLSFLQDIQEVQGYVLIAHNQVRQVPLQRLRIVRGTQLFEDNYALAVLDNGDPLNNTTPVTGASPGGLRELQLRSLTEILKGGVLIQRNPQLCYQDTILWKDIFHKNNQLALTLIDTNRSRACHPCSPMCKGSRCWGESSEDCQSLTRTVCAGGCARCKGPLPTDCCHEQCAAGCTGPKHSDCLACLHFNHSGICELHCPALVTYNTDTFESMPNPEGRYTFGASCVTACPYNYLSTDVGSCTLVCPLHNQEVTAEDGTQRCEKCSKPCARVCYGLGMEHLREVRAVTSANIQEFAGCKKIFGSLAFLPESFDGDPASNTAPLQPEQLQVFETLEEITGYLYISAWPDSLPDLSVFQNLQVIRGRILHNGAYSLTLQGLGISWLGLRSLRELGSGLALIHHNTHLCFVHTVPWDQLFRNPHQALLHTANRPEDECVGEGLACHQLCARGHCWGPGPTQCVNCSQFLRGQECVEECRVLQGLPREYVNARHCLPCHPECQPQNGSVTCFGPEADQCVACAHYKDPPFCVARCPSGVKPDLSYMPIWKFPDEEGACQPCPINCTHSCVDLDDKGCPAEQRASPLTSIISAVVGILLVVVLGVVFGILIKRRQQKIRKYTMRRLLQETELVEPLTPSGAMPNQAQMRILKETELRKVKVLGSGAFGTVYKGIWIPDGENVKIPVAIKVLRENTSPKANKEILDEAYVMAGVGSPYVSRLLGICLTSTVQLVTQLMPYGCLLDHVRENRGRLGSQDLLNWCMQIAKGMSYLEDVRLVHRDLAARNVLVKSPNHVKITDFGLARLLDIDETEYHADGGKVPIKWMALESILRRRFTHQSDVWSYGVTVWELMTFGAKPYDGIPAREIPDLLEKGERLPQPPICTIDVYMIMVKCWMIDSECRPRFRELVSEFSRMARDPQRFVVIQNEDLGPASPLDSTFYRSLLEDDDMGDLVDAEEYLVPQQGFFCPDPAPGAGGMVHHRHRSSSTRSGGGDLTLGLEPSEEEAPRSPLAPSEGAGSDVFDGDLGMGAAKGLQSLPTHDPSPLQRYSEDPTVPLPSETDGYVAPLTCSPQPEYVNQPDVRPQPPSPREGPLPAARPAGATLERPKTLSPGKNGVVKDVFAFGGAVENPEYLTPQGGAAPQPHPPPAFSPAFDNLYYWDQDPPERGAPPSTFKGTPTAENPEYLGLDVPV
In short: (§4)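 Cell-free immunoassay kit measuring EGFR T790M/HER2 kinase inhibition. Percent inhibition screened at 10 µM. IC50 obtained from four concentrations (0.01-10 µM) by fitting E(%) = Emax/(1+[I]/ID50) to a dose-response curve. Mean of two independent replicates.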

[33] = target: Epidermal growth factor receptor (Homo sapiens, UniProt P00533, T790M); test: Inhibition of EGFR T790M mutant (unknown origin)
Chain of Epidermal growth factor receptor (P00533 25-1210 T790M limits assumed): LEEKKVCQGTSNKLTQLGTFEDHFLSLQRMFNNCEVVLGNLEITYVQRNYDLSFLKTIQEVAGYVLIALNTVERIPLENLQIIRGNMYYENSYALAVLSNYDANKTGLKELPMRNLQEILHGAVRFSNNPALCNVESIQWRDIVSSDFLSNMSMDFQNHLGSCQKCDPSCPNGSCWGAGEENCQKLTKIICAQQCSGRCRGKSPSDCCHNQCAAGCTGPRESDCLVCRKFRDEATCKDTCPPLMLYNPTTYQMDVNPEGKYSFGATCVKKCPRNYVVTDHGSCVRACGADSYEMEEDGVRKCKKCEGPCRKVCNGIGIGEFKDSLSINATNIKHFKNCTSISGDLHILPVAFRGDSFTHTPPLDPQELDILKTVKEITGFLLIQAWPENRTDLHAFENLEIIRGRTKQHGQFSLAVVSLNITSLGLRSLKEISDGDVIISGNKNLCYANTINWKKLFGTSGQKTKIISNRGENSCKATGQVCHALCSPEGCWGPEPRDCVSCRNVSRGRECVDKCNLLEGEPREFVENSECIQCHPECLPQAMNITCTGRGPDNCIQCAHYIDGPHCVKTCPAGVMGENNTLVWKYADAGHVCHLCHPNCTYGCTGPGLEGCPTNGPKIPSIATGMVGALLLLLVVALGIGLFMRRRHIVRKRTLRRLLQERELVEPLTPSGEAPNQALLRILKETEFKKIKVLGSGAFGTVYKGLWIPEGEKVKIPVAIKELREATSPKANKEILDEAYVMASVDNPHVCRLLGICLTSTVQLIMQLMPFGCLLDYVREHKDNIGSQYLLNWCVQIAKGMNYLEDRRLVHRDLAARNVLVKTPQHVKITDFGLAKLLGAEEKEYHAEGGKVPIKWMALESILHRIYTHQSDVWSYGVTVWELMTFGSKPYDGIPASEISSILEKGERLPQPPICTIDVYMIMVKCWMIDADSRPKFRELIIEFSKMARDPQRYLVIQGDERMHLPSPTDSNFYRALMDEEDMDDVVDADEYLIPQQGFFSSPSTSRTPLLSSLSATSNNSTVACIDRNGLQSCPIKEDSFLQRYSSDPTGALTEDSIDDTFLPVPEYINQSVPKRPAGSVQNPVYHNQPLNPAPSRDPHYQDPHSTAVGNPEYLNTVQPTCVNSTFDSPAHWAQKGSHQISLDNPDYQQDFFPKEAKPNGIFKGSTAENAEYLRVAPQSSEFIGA

[34] = target: T1, Receptor tyrosine-protein kinase erbB-2; test: Inhibition of HER2 (unknown origin); in short: as §4

Structure (SMILES)	IC50 [2] [nM]	Activity [3] [%]	Activity [4] [%]	Activity [5] [%]	Activity [6] [%]	Activity [7] [%]	Activity [8] [%]	Activity [9] [%]	Activity [10] [%]	Activity [11] [%]	Activity [12] [%]	Activity [13] [%]	Activity [14] [%]	Activity [15] [%]	Activity [16] [%]	inhibition [32] [%]	IC50 [33] [nM]	IC50 [34] [nM]	further results
Cc1nn(-c2ccccc2)c2nc(C(=O)N3NC(=O)/C(=C/c4ccc(Cl)cc4)N=C3c3ccccc3)[nH]c(=O)c12	31.8	-27.57	-17.28	19.53	76	77.2	134.23	202.67	270.93	34.07	18.91	-53.49	174.47	74.77	-50.65				IC50 [1]: 44.3 nM
Cc1ccc(C2=N/C(=C/c3ccc(Cl)cc3)C(=O)NN2C(=O)Cc2nc3c(c(C)nn3-c3ccccc3)c(=O)[nH]2)cc1	29.4	-24.4	-16.14	2.62	50.22	62.01	121.31	176.8	229.74	44.83	31.95	-57.67	134.61	56.77	-37.61	72.6	422	634	Activity [17]: 17.35%; Activity [18]: 22.64%; Activity [19]: 31.42%; Activity [20]: 45.94%; fold change (FC) [21]: 2.98; Activity [22]: 10.37%; Activity [23]: 2.72%; fold change (FC) [24]: 30.79; fold change (FC) [25]: 2; fold change (FC) [26]: 18.5; fold change (FC) [27]: 20; fold change (FC) [28]: 16.5; fold change (FC) [29]: 6.9; fold change (FC) [30]: 3.8; Activity [31]: Active
Cc1nn(-c2ccccc2)c2nc(CC(=O)N3NC(=O)/C(=C\c4ccccc4)N=C3c3ccccc3)[nH]c(=O)c12	47.2	-23.98	-17.45	2.33	63.11	62.01	136.74	202.38	264.32	31.8	33.49	-56.93	69.18	52.65	-50.88	83.6	656	872	
Cc1ccc(C2=N/C(=C\c3ccc(Cl)cc3)C(=O)NN2C(=O)c2nc3c(c(C)nn3-c3ccccc3)c(=O)[nH]2)cc1	26.4	-29.47	-20.49	15.45	66.22	71.73	152.01	208.36	256.83	34.92	13.75	-50.74	113.22	58.15	-36.07	54.5		11200	
CS(=O)(=O)CCNCc1ccc(-c2ccc3ncnc(Nc4ccc(OCc5cccc(F)c5)c(Cl)c4)c3c2)o1 [LAPATINIB]	45.2	-50.58	-34.07	33.24	122.67	142.55	272.65	346.9	425.44	12.11	-8.6	-57.67	172.32	83.04	-81.12				
